This is an account of results in publication PMC8099043 (Pharmacology Research & Perspectives, 2021).

For series [1] the following is noted: pre-treatment of rats with naringenin for 2 weeks vs control; cited from earlier work.
The format of series [2] is in vivo, Sprague–Dawley rat.
The conditions of series [3]: with ticagrelor, rats; cited from earlier work.
Series [4] relates to rat liver microsomes (RLMs). Description: Michaelis–Menten kinetics of rivaroxaban metabolism in RLMs. It is filed as in vitro ADME, Sprague–Dawley rat. The method in brief: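 Rat liver microsomes (1 mg/ml, 100 mM potassium phosphate, pH 7.4) were incubated with substrate over nine levels spanning 1–200 μM. Preincubation was 5 min at 37 °C, then 1 mM NADPH (final) started a 30 min reaction. It was stopped with acetonitrile plus diazepam IS, centrifuged, and the supernatant was run on UPLC‑MS/MS (positive ESI, MRM). Km came from a Michaelis–Menten fit; mean ± SD, n = 3.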

The conditions of series [5]: cited from earlier work.
In series [6] the test system is rivaroxaban metabolism in rat liver microsomes (RLMs). Description: Inhibition of rivaroxaban metabolism by naringenin in rat liver microsomes. The class given is in vitro ADME, Sprague–Dawley rat. To be noted: RLMs, Lineweaver-Burk plot. The method in brief: (§1)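 Flavonoid test compound and substrate were incubated with rat liver microsomes (1 mg/ml) in 100 mM potassium phosphate, pH 7.4. After 5 min preincubation at 37 °C, 1 mM NADPH (final) started the reaction, which ran 30 min. It was quenched with acetonitrile plus diazepam IS, centrifuged and analysed by UPLC‑MS/MS. IC50 used 10 μM substrate with test compound at 1–100 μM.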
In general terms: Liver microsomes are vesicles of endoplasmic reticulum, rich in cytochrome P450 enzymes.

In series [7] the test system is rivaroxaban metabolism in rat liver microsomes. The description is as above. It is filed as in vitro ADME, Sprague–Dawley rat. To be noted: Sprague-Dawley, rat, rat liver microsomes, pH 7.4, probe rivaroxaban (10 μM). An outline of the steps:
as §1

Setting [8] is: Control group: rivaroxaban 10 mg/kg oral gavage only, rats, n = 6.
Where [9] appears, read: pretreatment of rat with naringenin for 14 days.
[10] abbreviates: 10 mg rivaroxaban in combination with 200 mg ketoconazole once daily.
Setting [11] is: co-administration with rifampicin.
Setting [12] is: single-dose rivaroxaban co-administrated with ritonavir.

Structures are written as SMILES. Like-named read-outs stand apart in the source and are kept apart here.

Consider `C[C@@H]1CCN(C(=O)CC#N)C[C@@H]1N(C)c1ncnc2[nH]ccc12` [tofacitinib], for which the “increase of AUC of tofacitinib” value in series [1] was 1.76 fold.
For the compound `O=C(NC[C@H]1CN(c2ccc(N3CCOCC3=O)cc2)C(=O)O1)c1ccc(Cl)s1` [rivaroxaban], in series [2] (Control group: rivaroxaban 10 mg/kg oral gavage only, rats (abstract)), the “AUC(0–t)” value came to 2406.28 ± 519.69 µg/h/L. For the same compound, in series [2] (setting [8]), the “AUC(0–t)” value stood at 2406.28 ± 519.69 µg/h/L and the “AUC(0–∞)” value was 2438.52 ± 529.29 ng/mL/h. Further, the “AUC(0–t)” value in series [2] (Experimental group: naringenin 10 mg/kg/day for 2 weeks, then rivaroxaban 10 mg/kg oral, rats (abstract)) was 4005.04 ± 1172.76 µg/h/L. For the same compound, the time of peak concentration (Tmax) (as a rule, the time at which the peak concentration occurs) in series [2] (male, Sprague-Dawley, rat, plasma, po, 10 mg/kg) worked out at 3.4 ± 0.548 h. Further, in series [2] (setting [9]), the “increase of AUC of rivaroxaban, experimental group vs control” value was 1.7 times and the “increase of Cmax of rivaroxaban, experimental group vs control” value is recorded as 1.6 times. Also, in series [3], the “increase of AUC of rivaroxaban” value is given as “more than twice” and the “increase of Cmax of rivaroxaban” value is “more than twice”. Also, the Km (commonly the concentration of substrate that gives half-maximal velocity) in series [4] (read-out: Km of rivaroxaban metabolism, rivaroxaban 1-200 μM) was determined as 18.4 µM. Moreover, in series [4] (rivaroxaban 1-200 μM), the “Vmax of rivaroxaban metabolism” value worked out at 4.35 pmol/min/mg. Besides, in series [5] (setting [10]), the “increase of AUC of rivaroxaban” value is given as 82%, the “increase of Cmax of rivaroxaban” value is given as 53% and the “reduction of body clearance rate of rivaroxaban” value was 45%. For the same compound, in series [5] (setting [11]), the “decrease of AUC of rivaroxaban” value is given as 50% and the “decrease of Cmax of rivaroxaban” value is 22%. Also, in series [5] (setting [12]), the “increase of AUC of rivaroxaban” value is 150% and the “increase of Cmax of rivaroxaban” value is listed as 60%.
In the case of `O=C1C[C@@H](c2ccc(O)cc2)Oc2cc(O)cc(O)c21` [naringenin], the inhibition type entry in series [6] is listed as “mixed inhibition”. Further, the Ki (usually the dissociation constant of the complex between target and ligand, obtained from inhibition or displacement) in series [6] (rivaroxaban 5-40 μM, naringenin 0-80 μM) was 54.9 µM. The midpoint of inhibition in series [7], the IC50 at 30 min, lay at 38.9 µM.
